The source of these data is ChEMBL document CHEMBL1157153, “Novel cyclohexene derivatives as anti-sepsis agents: synthetic studies and inhibition of NO and cytokine production” (Bioorg Med Chem, 2008).

The test system of assay [1] is RAW264.7. The experiment in a line: Suppression of LPS-induced NO production in mouse RAW264.7 cells by fluorometric assay. The format is functional, cell-based. A digest of the protocol:
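RAW264.7 cells were seeded at 1 × 10⁵ cells/well and incubated overnight. Supernatant was removed and cells were stimulated with 10 ng/mL LPS plus graded compound concentrations for 20 h at 37 °C, 5% CO₂. The medium was phenol red-free RPMI1640 with 1% heat-inactivated FBS. Compounds came from 10 mM DMF stocks diluted in medium. Supernatant nitrite was read with DAN, then NaOH, as fluorescence at ex 355/em 460 nm.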

The subject of assay [2] is RAW264.7. The experiment in a line: Suppression of LPS-induced IL6 production in mouse RAW264.7 cells. The format is functional, cell-based. A digest of the protocol:
(§1)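 IC50 is the concentration cutting TNF-α or IL-6 production to 50% of control. Values are means ± SD from three or four experiments.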

The subject of assay [3] is RAW264.7. The experiment in a line: Suppression of LPS-induced TNFalpha production in mouse RAW264.7 cells. The format is functional, cell-based. A digest of the protocol: as §1
The test system of assay [4] is Mus musculus. The experiment in a line: Suppression of LPS-induced serum NO production in mouse endotoxin shock model at 10 mg/kg, iv administered 1 hr before LPS challenge by fluorometric assay.
Assay [5] relates to Mus musculus. Description: Protective effect against lethal septic shock in iv dosed mouse endotoxin shock model. The format is functional. In short, it runs like this:
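Mice challenged with a lethal dose of LPS (7 mg/kg ip). Compounds were dissolved in 10% (w/v) glucuronylglucosyl-beta-cyclodextrin sodium salt and given intravenously at 1, 3 and 10 mg/kg, 1 h before LPS. Vehicle-dosed mice served as controls. Survival was recorded for 7 days after challenge and reported as survivors/total. ED50 is given in mg/kg.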

Assay [6] relates to Mus musculus. The experiment in a line: Protective effect against lethal septic shock in mouse endotoxin shock model assessed as survival at 10 mg/kg, iv. The arrangement: dose 10 mg/kg. The format is functional, organism-based. In short, it runs like this: (§2)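 Mice got a lethal LPS dose of 7 mg/kg ip. Compound was given iv 1 h before LPS, in 10% (w/v) glucuronylglucosyl-β-cyclodextrin sodium salt. Survival was recorded over 7 days after LPS, with 7–10 mice per group.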

Assay [7] relates to Mus musculus. The experiment in a line: Suppression of LPS-induced serum NO production in mouse endotoxin shock model at 3 mg/kg, iv administered 1 hr before LPS challenge by fluorometric assay.
Assay [8] concerns Mus musculus. The experiment in a line: Suppression of LPS-induced serum NO production in mouse endotoxin shock model at 1 mg/kg, iv administered 1 hr before LPS challenge by fluorometric assay.
Assay [9] relates to Mus musculus. The experiment in a line: Protective effect against lethal septic shock in mouse endotoxin shock model assessed as survival at 1 mg/kg, iv. The format is functional, organism-based. The arrangement: dose 1 mg/kg. A digest of the protocol:
as §2

For orientation: IC50 means the concentration needed to halve the response being measured. Usually inhibition in vivo stands for the relative decrease from the control value, in per cent. By ED50 is commonly meant the midpoint of the dose-response relation.

In the assay on RAW264.7 [1] (Mus musculus, RAW264.7), `CCOC(=O)C1=CCCCC1SCc1ccc(F)cc1Cl` (stereo not given) returned a half-maximal inhibitory concentration (IC50) of 5640 nM.
On the same count and under the same terms, as for `CCOC(=O)C1=CCCCC1S(=O)(=O)Cc1cccc(Cl)c1` (stereo not given), the figure is 14 nM.
`CCOC(=O)C1=CCCCC1S(=O)(=O)C(CF)c1ccc(F)cc1Cl` (stereo in doubt; 26a) yielded a 50% inhibitory concentration (IC50) with RAW264.7 [1] (raw264.7) of 435 nM.
Still for that read-out and setting: as for `CCOC(=O)C1=CCCCC1S(=O)(=O)C(C)c1ccccc1` (stereo in doubt; 19a), the figure is 100 nM.
In the assay on RAW264.7 [1] (Mus musculus, RAW264.7), `CCOC(=O)C1=CCCCC1S(=O)(=O)Cc1ccsc1` (stereo not given) gave an IC50 of 105 nM.
Still for that read-out and setting: next, `CCC(O)C1=CCCCC1S(=O)(=O)Cc1ccc(F)cc1Cl` (stereo not given): > 10000 nM; `CCOC(=O)C1=CCCCC1S(=O)(=O)Cc1ccc(Cl)cc1Cl` (stereo not given): 60 nM.
Still for that read-out and setting: as for `CCCOC(=O)C1=CCCCC1S(=O)(=O)Cc1ccc(F)cc1Cl` (stereo not given), the figure is 14 nM.
In turn, `CCOC(=O)C1=CCCCC1S(=O)(=O)C(C)c1ccccc1` (stereo in doubt; 19b) returned an IC50 in the assay on RAW264.7 [1] (raw264.7) of 1320 nM.
The compound `CCOC(=O)C1=CCCCC1S(=O)(=O)Cc1ccncc1` (stereo not given) returned an IC50 with RAW264.7 [1] (Mus musculus, RAW264.7) of 1410 nM.
Take `CC(C)OC(=O)C1=CCCCC1S(=O)(=O)Cc1ccc(F)cc1Cl` (stereo not given): inhibition in the assay on RAW264.7 [1] (Mus musculus, RAW264.7) was half-maximal at 100 nM (IC50). This IC50 is about 14-fold lower than that of the compound before.
In turn, `CCOC(=O)C1=CCCCC1S(=O)(=O)Nc1ccc(F)cc1Cl` (stereo not given) came in with an IC50 with RAW264.7 [1] (Mus musculus, RAW264.7) of 4.5 nM.
For `CCOC(=O)C1=CCCCC1S(=O)(=O)Cc1ccc(F)cc1Cl` (stereo in doubt; 10a), the half-inhibitory concentration (IC50) was found to be 4.8 nM in the assay with RAW264.7 [2], 10 nM with RAW264.7 [1] (raw264.7) and 21 nM in the assay with RAW264.7 [3].
Turning to `CCOC(=O)C1=CCCCC1S(=O)(=O)Cc1coc2ccccc12` (stereo not given), in the assay on RAW264.7 [1] (Mus musculus, RAW264.7), the half-maximal inhibitory concentration (IC50) was 106 nM. This counts as sub-micromolar.
The same measure, in the same setting: as for `CCOC(=O)C1=CCCCC1S(=O)(=O)Cc1c[nH]c2ccccc12` (stereo not given), the figure is 1010 nM; as for `CCOC(=O)C1=CCCCC1S(=O)(=O)Cc1ccc(Cl)c(Cl)c1` (stereo not given), 53 nM.
In turn, `CCOC(=O)C1=CCCCC1S(=O)(=O)Cc1ccccc1Cl` (stereo in doubt; 10e) yielded an IC50 in the assay with RAW264.7 [1] (raw264.7) of 14 nM.
On the same count and under the same terms, as for `CCOC(=O)C1=CCCCC1S(=O)(=O)Cc1ccccc1Cl` (single isomer, unassigned; (+)), the figure is 11 nM; as for `CCOC(=O)C1=CCCCC1S(=O)(=O)Cc1ccc(F)cc1Cl` (stereo in doubt; (-)-10a), 10000 nM; as for `CCOC(=O)C1=CCCCC1S(=O)(=O)Cc1ccc(F)cc1Cl` (single isomer, unassigned; (+)), 5.7 nM.
On to `O=S(=O)(Cc1ccc(F)cc1Cl)C1CCCC=C1CO` (stereo not given), for which the concentration for half-maximal inhibition (IC50) in the assay with RAW264.7 [1] (Mus musculus, RAW264.7) is > 10000 nM.
Still for that read-out and setting: as for `CCOC(=O)C1=CCCCC1S(=O)(=O)Oc1ccc(F)cc1Cl` (stereo not given), the figure is 904 nM; as for `CCOC(=O)C1=CCCCC1S(=O)(=O)Cc1ccc(Cl)cc1` (stereo not given), 101 nM.
Turning to `CCOC(=O)C1=CCCCC1S(=O)(=O)C(C)c1ccc(F)cc1Cl` (single isomer, unassigned; (+)), the IC50 in the assay with RAW264.7 [1] (raw264.7) came out at 4 nM. That is a single-digit nanomolar value.
As to `CCOC(=O)C1=CCCCC1S(=O)(=O)Cc1ccccc1Cl` (single isomer, unassigned; (-)), the IC50 in the assay with RAW264.7 [1] (raw264.7) was 1200 nM. Compared with the last compound, the IC50 is about 300-fold higher.
The compound `CCOC(=O)C1=CCCCC1S(=O)(=O)Cc1cccc(Cl)c1F` (stereo not given) registered an IC50 with RAW264.7 [1] (Mus musculus, RAW264.7) of 12 nM. That is a double-digit nanomolar value.
With `CCCC(=O)C1=CCCCC1S(=O)(=O)Cc1ccc(F)cc1Cl` (stereo not given), the IC50 with RAW264.7 [1] (Mus musculus, RAW264.7) worked out at 11 nM.
In the case of `CCOC(=O)C1=CCCC[C@H]1S(=O)(=O)Cc1ccc(F)cc1Cl`, the inhibition in vivo at 10 mg/kg with Mus musculus [4] was 76%. For the same compound, the ED50 in the assay on Mus musculus [5] worked out at 1.85 mg/kg. For the same compound, the Activity result in the assay with Mus musculus [6] is “Non-toxic”. In addition, the inhibition in vivo at 3 mg/kg with Mus musculus [7] came to 54%. In the assay on Mus musculus [8], the inhibition in vivo at 1 mg/kg worked out at 27%. The IC50 with RAW264.7 [2] is 1.5 nM; in the assay on RAW264.7 [3], 8.3 nM.
As to `CCOC(=O)C1=CCCCC1S(=O)(=O)Cc1cccc(F)c1F` (stereo not given), the IC50 in the assay with RAW264.7 [1] (Mus musculus, RAW264.7) was 100 nM.
Consider `CCOC(=O)C1=CCCC[C@H]1S(=O)(=O)[C@@H](C)c1ccc(F)cc1Cl`, for which the inhibition in vivo at 10 mg/kg in the assay on Mus musculus [4] came to 78%. For the same compound, the ED50 in the assay on Mus musculus [5] stood at 5.6 mg/kg. The Activity result in the assay with Mus musculus [6] is “Non-toxic”; with Mus musculus [9], “Toxic”. Also, the inhibition in vivo at 3 mg/kg in the assay on Mus musculus [7] is 55.7%. Moreover, in the assay on Mus musculus [8], the inhibition in vivo at 1 mg/kg was -10.1%. For the same compound, the IC50 worked out at 1.8 nM in the assay with RAW264.7 [2] and 20 nM in the assay with RAW264.7 [3].
Turning to `CCOC(=O)C1=CCCCC1S(=O)(=O)Cc1ccc(Cl)cc1F` (stereo not given), in the assay with RAW264.7 [1] (Mus musculus, RAW264.7), the half-inhibitory concentration (IC50) was found to be 104 nM. In other words, the sub-micromolar range.
The same measure, in the same setting: next, `CCOC(=O)C1=CCCCC1S(=O)(=O)Cc1ccccc1` (stereo not given): 101 nM.
In the case of `CC(=O)OCC1=CCCCC1S(=O)(=O)Cc1ccc(F)cc1Cl` (stereo not given), the concentration for half-maximal inhibition (IC50) with RAW264.7 [1] (Mus musculus, RAW264.7) was > 10000 nM.
As for `CCCCOC(=O)C1=CCCCC1S(=O)(=O)Cc1ccc(F)cc1Cl` (stereo not given), half-maximal inhibition with RAW264.7 [1] (Mus musculus, RAW264.7) (IC50) required 103 nM.
For `CCOC(=O)C1=CCCCC1NS(=O)(=O)c1ccc(F)cc1Cl` (stereo not given), the half-inhibitory concentration (IC50) with RAW264.7 [1] (Mus musculus, RAW264.7) was > 10000 nM.
`CCOC(=O)C1=CCCCC1S(=O)(=O)Cc1cc2ccccc2o1` (stereo not given) registered an IC50 in the assay on RAW264.7 [1] (Mus musculus, RAW264.7) of 134 nM. This counts as sub-micromolar.
Take `CCOC(=O)C1=CCCCC1S(=O)(=O)C(C)c1ccc(F)cc1Cl` (stereo in doubt; 22b): the concentration for half-maximal inhibition (IC50) in the assay on RAW264.7 [1] (raw264.7) is 102 nM. This counts as sub-micromolar.
In the assay on RAW264.7 [1] (Mus musculus, RAW264.7), `CCOC(=O)C1=CCCCC1S(=O)(=O)Cc1ccc(F)cc1F` (stereo not given) gave a 50% inhibitory concentration (IC50) of 14 nM.
With `COC(=O)C1=CCCCC1S(=O)(=O)Cc1ccc(F)cc1Cl` (stereo not given), in the assay on RAW264.7 [1] (Mus musculus, RAW264.7), it took 99 nM to reach half-maximal inhibition (IC50).
With `CCOC(=O)C1=CCCCC1S(=O)(=O)Cc1cccc(Cl)c1Cl` (stereo not given), the half-inhibitory concentration (IC50) with RAW264.7 [1] (Mus musculus, RAW264.7) turned out to be 65 nM.
Still for that read-out and setting: as for `CCOC(=O)C1=CCCCC1S(=O)(=O)Cc1ccc(F)c(Cl)c1` (stereo not given), the figure is 13 nM; as for `CCC(=O)C1=CCCCC1S(=O)(=O)Cc1ccc(F)cc1Cl` (stereo not given), 64 nM.
The compound `CCOC(=O)C1=CCCCC1S(=O)(=O)C(C)c1ccc(F)cc1Cl` (single isomer, unassigned; (-)) registered a half-maximal inhibitory concentration (IC50) with RAW264.7 [1] (raw264.7) of 1300 nM.
Regarding `CCOC(=O)C1=CCCCC1S(=O)(=O)C(C)c1ccc(F)cc1Cl` (stereo in doubt; 22a), the 50% inhibitory concentration (IC50) with RAW264.7 [2] came out at 5.8 nM; in the assay with RAW264.7 [1] (raw264.7) it was 14 nM; with RAW264.7 [3], 42 nM.
In the assay on RAW264.7 [1] (Mus musculus, RAW264.7), `CCOC(=O)C1=CCCCC1S(=O)(=O)C(CF)c1ccc(F)cc1Cl` (stereo in doubt; 26b) showed an IC50 of 729 nM.
The same measure, in the same setting: next, `CCOC(=O)C1=CCCCC1S(=O)(=O)Cc1cc(Cl)ccc1F` (stereo not given): 23 nM.
The same measure, in the same setting: next, `CCOC(=O)C1=CCCCC1S(=O)(=O)Cc1cc2ccccc2s1` (stereo not given): 101 nM; `CCOC(=O)C1=CCCCC1S(=O)(=O)Cc1ccccc1F` (stereo not given): 97 nM.
